Reference: ChEMBL document CHEMBL4814057, “4-4-(Anilinomethyl)-3-[4-(trifluoromethyl)phenyl]-1H-pyrazol-1-ylbenzoic acid derivatives as potent anti-gram-positive bacterial agents” (Eur J Med Chem, 2021)
≈ marks a conversion by molar mass, not a printed value. Calls of active or inactive are those of the source. The rule behind the calls is not given here.

What was measured:
Staphylococcus aureus = assay: Antibacterial activity against methicillin resistant Staphylococcus aureus ATCC 700699 persisters assessed as reduction in viability at 16 times MIC by colony counting method; format: functional, organism-based
Outline: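 Stationary-phase S. aureus from overnight CAMHB culture (35 °C, 200 rpm), washed thrice in PBS, diluted to ~5 × 10^8 CFU/ml. Incubated with antibiotic at 35 °C, 200 rpm. Aliquots taken at set times, washed, serially diluted in PBS, drop-plated (6 × 6) on TSA with 5% sheep blood. Colonies counted after 18–20 h at 35 °C. Triplicates.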

Enterococcus faecium = assay: Antimicrobial activity against vancomycin-resistant Enterococcus faecium clinical isolate 1091720 by CLSI-based broth microdilution assay; format: functional
[1] = Toxicity in CD1 mouse assessed as effect on alanine transferase level at 50 mg/kg, ip administered as single dose measured after 24 hrs; format: organism-based; settings: in vivo
Outline: (§1)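 Male CD-1 mice, 8 weeks, 32–37 g, n = 10 per dose. Single IP injection at 5, 20 or 50 mg/kg in 0.9% saline, filter-sterilized; saline vehicle group. Blood taken by cardiac puncture 24 h later. 14 plasma markers measured on a chemistry panel, reported as mean ± SE. Toxicity judged by significance versus controls, normal ranges, dose-dependence and consistency across organ markers.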

[2] = Toxicity in CD1 mouse assessed as effect on total protein level at 50 mg/kg, ip administered as single dose measured after 24 hrs; format: organism-based; settings: in vivo; outline: as §1

Compound: O=C(O)c1ccc(-n2cc(CNc3cc(F)cc(C(F)(F)F)c3)c(-c3ccc(C(F)(F)F)cc3)n2)cc1
- Activity (Staphylococcus aureus): Active
- MIC (Enterococcus faecium): 4 µg/mL (≈ 7.64 µM)
- Activity [1]: Non-Toxic
- Activity [2]: Non-Toxic
